From PubChem BioAssay AID617 (SRMLSC, 2007)

tested on: E. coli BW25113 ΔtolC growth inhibition, OD615; assay: E. coli ΔtolC antibacterial growth inhibition – strain BW25113 ΔtolC::kan, dose response (AID 617)
Method in brief: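 System – E. coli BW25113 ΔtolC::kan bacteria · Input – inoculum from 1:1000-diluted 1.5 h subculture · Buffer or medium – LB plus kanamycin · Compound – serial dilution series of compound · Timing – bacterial growth with compound for 20 h, 37 °C · Measured by – OD615 · Read-out basis – growth-inhibition IC50 from four-parameter logistic curve, bounds set to 0% and 100% · Benchmarks – chloramphenicol 30 µM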

First: CCCCCn1c(SCCC(C)C)nc2c1c(=O)[nH]c(=O)n2C
Second: CCCCC(CC)CNC(=O)c1[nH]c(C)c(C(C)=O)c1C (configuration not stated)
The IC50 of the first is 30-fold higher: 38 µM for the first, 1.28 µM for the second.

`C=C(C)COc1ccc(-c2[nH]ncc2Oc2ccccc2OC)c(O)c1` and `COCCCN1C(=O)c2[nH]nc(-c3ccccc3O)c2C1c1ccc(Cl)cc1` (configuration not stated) are within 1.5-fold of each other in IC50: 5.72 µM for the first, 5.96 µM for the second.

Compared with `CC(C)c1ccc(-c2nnn(Cc3nc4ccccc4s3)n2)cc1`, `COc1ccc(Cn2c(=O)sc3ccccc32)cc1` is 2.7-fold higher in IC50: 22.8 µM for the first, 61.7 µM for the second.

`CCCc1cc(C(=O)Cc2ccc(C(=O)OCC)o2)c(O)cc1O` and `COc1ccc(OC)c(C(=O)COC(=O)c2cc(C)oc2C)c1` are within 1.5-fold of each other in IC50: 18.6 µM for the first, 25.1 µM for the second.

Compared with `CC(=O)c1sc(NC(=O)C2(F)C(F)(F)C(F)(F)C(F)(F)C(F)(F)C2(F)F)nc1C`, `CCOC(=O)c1c(NC(=O)C(F)(OC)C(F)(F)F)sc(C(=O)N2CCCCC2)c1C` (configuration not stated) is 27-fold higher in IC50: 0.92 µM for the first, 24.6 µM for the second. The first is the more potent here.

`O=C(COc1ccc2ccccc2c1Br)N1CCN(c2ccccn2)CC1` and `CCOc1ccccc1N1CCN(C(=O)Nc2ccc(F)c(Cl)c2)CC1` are within 1.5-fold of each other in IC50: 10.5 µM for the first, 10.2 µM for the second.

`COc1cccc(-c2csc(N3CCN(C(=O)C4CCCCC4)CC3)n2)c1` and `Cc1cc(N2CCCCC2)n2ncc(-c3ccccc3)c2n1` are within 1.5-fold of each other in IC50: 16.8 µM for the first, 17.3 µM for the second.

Going from `Cc1cccc(C)c1NC(=O)C(c1cccs1)N(Cc1ccco1)C(=O)Cn1nnc2ccccc21` (configuration not stated) to `c1ccc(CSc2nnc(-c3cccs3)n2Cc2ccco2)cc1`, the IC50 falls from 29.3 µM to 13.2 µM (2.2-fold). The second is the more potent here.

`CCOC(=O)c1ccc(Oc2nc(NC(C)(C)C)nc(N(C)C)n2)cc1` and `CCOC(=O)c1ccc(NC(=O)CCc2nc(-c3ccccc3Cl)no2)cc1` are within 1.5-fold of each other in IC50: 14.9 µM for the first, 10.4 µM for the second.

Going from `Cc1cc(C)nc(-n2nc(C)cc2Nc2ccccc2)n1` to `Cc1nn(-c2nc3ccccc3[nH]2)c(N)c1-c1ccccc1`, the IC50 rises from 2.65 µM to 59.4 µM (22-fold).

`CCC(Oc1ccccc1)C(=O)Nc1ccc(-c2nnc(-c3ccco3)o2)cc1` (configuration not stated) and `c1ccc(CSc2nnc(-c3ccco3)n2Cc2ccccc2)cc1` are within 1.5-fold of each other in IC50: 18.2 µM for the first, 13.8 µM for the second.

`C=CCOC(=O)C(C#N)c1nc2ccccc2nc1N1CCCC1` (configuration not stated) and `O=C(Cn1c2c(c(-c3ccccc3)cc1=O)CCCC2)N1CCCCCC1` are within 1.5-fold of each other in IC50: 8.74 µM for the first, 6.09 µM for the second.

Going from `O=C(CCCSc1nc(-c2ccco2)cc(C(F)(F)F)n1)Nc1ccc2c(c1)OCO2` to `Fc1ccc(CNc2nc(-c3ccco3)cc(C(F)(F)F)n2)cc1`, the IC50 rises from 4.61 µM to 13.9 µM (3-fold).

Going from `O=C(OC1CCc2ccccc2C1=O)c1ccccc1O` (configuration not stated) to `O=C(c1noc2c1CCc1ccccc1-2)N1CCc2ccccc2C1`, the IC50 falls from 27.7 µM to 6.67 µM (4.2-fold). The second is the more potent here.

Going from `CCCCc1c(C)nn(-c2nnc3c4ccccc4n(CC)c3n2)c1C` to `CCCn1c2ccccc2c2nc3ccccc3nc21`, the IC50 rises from 1.77 µM to 73.4 µM (41-fold). The first is the more potent here.

Compared with `O=c1n(Cc2ccccc2)c2cc(Cl)cnc2n1Cc1ccccc1`, `N#Cc1cn(Cc2ccccc2)c2ccccc12` is 1.5-fold higher in IC50: 10.2 µM for the first, 15.3 µM for the second. The first is the more potent here.

First: Cn1c(=O)c2c(SCc3cccnc3)nc(CC(C)(C)C)nc2n(C)c1=O
Second: Cn1c(Oc2ccccc2NCc2cc(Br)ccc2O)cc(=O)n(C)c1=O
The IC50 of the first is 2-fold higher: 8.18 µM for the first, 4.08 µM for the second.

First: Cc1c(C(=O)N2CCc3ccccc3C2)sc2nc(-c3ccccc3)cn12
Second: O=C(CS(=O)(=O)c1ccccc1)Nc1nc(-c2ccccc2)cs1
The IC50 of the first is 1.7-fold higher: 13.6 µM for the first, 8.07 µM for the second. The second is the more potent here.

`Cc1nn(-c2ccccc2)c2sc(C(=O)N(CC(=O)NC(C)(C)C)Cc3ccco3)cc12` and `COc1ccc(-c2csc(NCc3ccco3)n2)cc1C` are within 1.5-fold of each other in IC50: 24.2 µM for the first, 23.2 µM for the second.

Compared with `CC(C)(C)c1[nH]nc2c1C(Cc1ccccc1)C(C#N)=C(N)O2` (configuration not stated), `N#C/C(=C\c1cccs1)Sc1nc2ccccc2s1` is 3.5-fold lower in IC50: 31.7 µM for the first, 9.02 µM for the second. The second is the more potent here.

First: Cc1oc2c(CN3CCCC3)c(O)ccc2c(=O)c1-c1ccc(Br)cc1
Second: CCOC(=O)C1CCN(c2ncnc3c2oc2ccc(Br)cc23)CC1
The IC50 of the first is 2-fold higher: 25.5 µM for the first, 12.8 µM for the second.

Compared with `CCOC(=O)c1c(NC(=O)CN2CCCCC2)sc2c1CCN(C(=O)OCC)C2`, `COC(=O)c1c(NC(=O)c2ccc(C)o2)sc2c1CCCCC2` is 2.7-fold higher in IC50: 10.7 µM for the first, 28.4 µM for the second.

Compared with `N#Cc1c(NC(=O)c2ccc(Cn3cc(Br)cn3)o2)sc2c1CCCCCC2`, `O=C(CN(Cc1ccc2c(c1)OCO2)C(=O)CSc1nc2ccccc2o1)NC1CCCCC1` is 1.9-fold lower in IC50: 11.5 µM for the first, 6.11 µM for the second. The second is the more potent here.

Going from `COc1ccc(OCC(O)Cn2c(=N)n(Cc3ccccc3)c3ccccc32)cc1` (configuration not stated) to `COc1ccc(C(C(O)C(=O)c2c[nH]c3ccccc23)N2CCN(c3ccccc3)CC2)cc1` (configuration not stated), the IC50 falls from 23.9 µM to 7.52 µM (3.2-fold).

`Cc1sc2nc(CN(Cc3cccs3)C(=O)NC3CCCCC3)[nH]c(=O)c2c1C` and `COc1ccc(S(=O)(=O)N(Cc2cccs2)C2CCCC2)cc1` are within 1.5-fold of each other in IC50: 6.91 µM for the first, 8.13 µM for the second.

First: Cc1cc(/C=C(/C#N)c2cccc(F)c2)c(C)n1-c1cccnc1
Second: Cc1ccccc1-c1nnc(SCc2ccccc2F)o1
The IC50 of the first is 2.4-fold lower: 10.9 µM for the first, 25.8 µM for the second.

Compared with `Cc1ccc(Cl)cc1N1CCN(Cc2nnnn2Cc2ccco2)CC1`, `CCCn1nnnc1NC(=O)CSc1ccc(Cl)cc1` is 4.2-fold lower in IC50: 17.6 µM for the first, 4.21 µM for the second. The second is the more potent here.

Compared with `CC1=CC(C)(C)N2C(=O)C3(C(C#N)=C(N)Oc4cc(O)ccc43)c3cccc1c32` (configuration not stated), `Cc1cc2n(n1)C(c1ccc3c(c1)OCO3)Nc1c(C)cccc1-2` (configuration not stated) is 7.1-fold higher in IC50: 4.14 µM for the first, 29.6 µM for the second.

`CCOC(=O)C1CCCN(c2ncnc3c2cnn3-c2ccc(Cl)cc2)C1` (configuration not stated) and `Cc1cccc(-n2ncc3c(N4CCC(C)CC4)ncnc32)c1` are within 1.5-fold of each other in IC50: 9.92 µM for the first, 13 µM for the second.

`O=C(N1CCN(c2ccccc2F)CC1)C12CC3CC(CC(C3)C1)C2` and `Clc1ccc2nc(CN3CCCc4ccccc43)cn2c1` are within 1.5-fold of each other in IC50: 18.6 µM for the first, 25.8 µM for the second.

Compared with `COc1ccc2[nH]c3c(=O)n(CCCCC(=O)NCCN4CCCC4)c(=S)[nH]c3c2c1`, `COc1ccc2[nH]c3c(=O)n(CCCCC(=O)N4CCCC4)c(=S)[nH]c3c2c1` is 23-fold lower in IC50: 17.4 µM for the first, 0.75 µM for the second.

`COc1ccc(OC)c(S(=O)(=O)n2cnc3cc(C)c(C)cc32)c1` and `COc1ccc(-n2cnc3cc(NCc4cccs4)ccc32)cc1` are within 1.5-fold of each other in IC50: 11.4 µM for the first, 10.6 µM for the second.

`CCOC(=O)C1C(=O)C=C(c2ccc(OC)cc2)CC1c1ccco1` (configuration not stated) and `CCOC(=O)c1ccc(-n2[nH]c(-c3ccccc3)cc2=O)cc1` are within 1.5-fold of each other in IC50: 11.6 µM for the first, 8.26 µM for the second.

Compared with `N#CCSc1n[nH]c2nc3c(c(=O)n12)C1(CCCC1)Cc1ccccc1-3`, `C=CCn1c(SCC(=O)Nc2ccc3c(c2)CCC3)nnc1-c1cccs1` is 13-fold higher in IC50: 4.21 µM for the first, 53.8 µM for the second.

Compared with `O=C(CN1CCN(S(=O)(=O)c2ccc(F)cc2)CC1)Nc1ccc(Cl)c(C(F)(F)F)c1`, `COc1cc(NS(=O)(=O)c2ccc(NC(=O)COc3ccccc3Cl)cc2)nc(OC)n1` is 2.7-fold higher in IC50: 9.07 µM for the first, 24.6 µM for the second.

Going from `CCOC(=O)Cc1c(C)nc2c(-c3ccc(Cl)cc3)c[nH]n2c1=O` to `CCn1c(=O)c(C(=O)Nn2c(C)nc3ccccc3c2=O)c(O)c2ccccc21`, the IC50 rises from 2.11 µM to 3.26 µM (1.5-fold). The first is the more potent here.

Going from `CC(C)Sc1nc(NCc2ccco2)c2c3c(sc2n1)COC(C)(C)C3` to `O=C(CSc1nnc(Cc2cccs2)n1Cc1ccco1)Nc1ccc(Br)cc1`, the IC50 falls from 20.6 µM to 5.74 µM (3.6-fold). The second is the more potent here.

`Cc1ccc2cc(C(c3nnnn3C3CCCC3)N(Cc3cccnc3)Cc3ccco3)c(=O)[nH]c2c1` (configuration not stated) and `CC(C)(C)c1ccc(Cn2nnc3c(=O)[nH]c(C4CCCN(C(=O)Cc5cccs5)C4)nc32)cc1` (configuration not stated) are within 1.5-fold of each other in IC50: 13.7 µM for the first, 15.6 µM for the second.

`Cc1cccc(NC(=O)c2cc3n(n2)C(C(F)(F)F)CC(c2ccc4c(c2)OCO4)N3)c1` (configuration not stated) and `Cc1ccc2oc(=O)n(Cc3ccccc3OC(C)C)c2c1` are within 1.5-fold of each other in IC50: 6.87 µM for the first, 9 µM for the second.

First: O/N=C(\c1ccc(Cl)cc1)c1cc2ccccc2o1
Second: COC(=O)c1sccc1NC(=O)c1csc(C)c1
The IC50 of the first is 4.1-fold lower: 5.7 µM for the first, 23.1 µM for the second. The first is the more potent here.

First: CCCC1=C(C(=O)OCC)C(c2cc(Cl)cc(OC)c2OCC(=O)OCC)NC(=O)N1 (configuration not stated)
Second: CCn1cc(C(=O)NC2CCCCC2C)c(=O)c2ccc(C)nc21 (configuration not stated)
The IC50 of the first is 4.6-fold higher: 24.5 µM for the first, 5.31 µM for the second. The second is the more potent here.
